Results as given in ChEMBL document CHEMBL1129984, “Synthesis and pharmacological characterization of enantiomerically pure muscarinic agonists: difluoromuscarines” (J Med Chem, 1997).

Assays:
[1] = target: T1, Muscarinic acetylcholine receptor M1 (Rattus norvegicus) (UniProt P08482); assay: Muscarinic potency was evaluated at ganglionic Muscarinic acetylcholine receptor M1 mediating Tachycardia in the pithed rat (Increase in heart rate)
T1 sequence (whole entry): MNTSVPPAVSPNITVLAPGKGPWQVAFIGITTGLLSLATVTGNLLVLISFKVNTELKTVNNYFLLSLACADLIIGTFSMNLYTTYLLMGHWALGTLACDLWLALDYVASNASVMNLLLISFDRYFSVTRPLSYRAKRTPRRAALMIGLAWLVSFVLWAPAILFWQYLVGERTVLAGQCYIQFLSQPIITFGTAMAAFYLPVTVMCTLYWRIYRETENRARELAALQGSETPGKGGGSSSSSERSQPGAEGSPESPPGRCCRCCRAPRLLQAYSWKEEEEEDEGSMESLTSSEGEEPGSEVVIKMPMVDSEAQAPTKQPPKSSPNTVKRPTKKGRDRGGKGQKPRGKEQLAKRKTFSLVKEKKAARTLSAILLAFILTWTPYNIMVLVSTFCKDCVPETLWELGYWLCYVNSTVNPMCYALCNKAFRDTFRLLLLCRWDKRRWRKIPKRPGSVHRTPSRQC
Procedure, shortened: (§1)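 Pithed rats, artificially respired at 60 cycles/min, 1 mL/100 g, and equilibrated ≥30 min until heart rate was stable (basal 300 ± 8 beats/min). Agonists in 0.9% saline given iv at 0.1 mL/100 g, with full recovery between single doses. Heart rate measured from the carotid pressure pulse. ED₅₀ read graphically from dose–response curves. 5–9 observations, mean ± SEM.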

[2] = species: Cavia porcellus; assay: Dissociation constant was evaluated on guinea pig ileum at M3 muscarinic receptor
Procedure, shortened: (§2)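 Dissociation constants and relative efficacies derived from guinea pig tissue agonist responses by the Furchgott and Bursztyn method.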

[3] = target: Muscarinic acetylcholine receptor M3 (Cavia porcellus) (UniProt Q8VH26); assay: Relative efficacy was evaluated on guinea pig ileum at Muscarinic acetylcholine receptor M3; assay type: functional, tissue-based; procedure, shortened: as §2
Sequence of Muscarinic acetylcholine receptor M3 (Cavia porcellus) (Q8VH26 1-587): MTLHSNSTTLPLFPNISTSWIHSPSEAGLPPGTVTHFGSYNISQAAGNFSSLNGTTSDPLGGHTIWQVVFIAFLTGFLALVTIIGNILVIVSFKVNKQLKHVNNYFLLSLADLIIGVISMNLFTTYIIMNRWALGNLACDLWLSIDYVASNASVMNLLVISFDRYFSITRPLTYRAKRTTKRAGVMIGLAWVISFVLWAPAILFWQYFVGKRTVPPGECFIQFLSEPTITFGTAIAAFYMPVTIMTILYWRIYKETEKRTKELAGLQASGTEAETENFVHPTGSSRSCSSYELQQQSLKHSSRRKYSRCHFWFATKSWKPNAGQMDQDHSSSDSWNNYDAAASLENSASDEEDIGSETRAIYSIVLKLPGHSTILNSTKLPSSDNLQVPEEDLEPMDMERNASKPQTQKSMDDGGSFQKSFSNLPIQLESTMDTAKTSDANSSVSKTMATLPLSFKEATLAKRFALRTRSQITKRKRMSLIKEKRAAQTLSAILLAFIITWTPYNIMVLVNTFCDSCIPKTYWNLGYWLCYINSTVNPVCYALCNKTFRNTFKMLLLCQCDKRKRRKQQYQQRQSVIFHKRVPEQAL

[4] = tested on: Muscarinic acetylcholine receptor M2 (Cavia porcellus); assay: Muscarinic potency was evaluated on guinea pig heart (force) at Muscarinic acetylcholine receptor M2 (expressed as -logED50)
[5] = target: Muscarinic acetylcholine receptor M3 (Cavia porcellus) (UniProt Q8VH26); assay: Relative efficacy was evaluated on guinea pig bladder at Muscarinic acetylcholine receptor M3; assay type: functional; procedure, shortened: as §2
[6] = target: T2, Muscarinic acetylcholine receptor M2 (Homo sapiens) (UniProt P08172); assay: Relative efficacy was evaluated on guinea pig heart (rate) at Muscarinic acetylcholine receptor M2; assay type: functional; conditions: Cavia porcellus; target entry is the homologue from another species; procedure, shortened: as §2
T2 sequence (whole entry): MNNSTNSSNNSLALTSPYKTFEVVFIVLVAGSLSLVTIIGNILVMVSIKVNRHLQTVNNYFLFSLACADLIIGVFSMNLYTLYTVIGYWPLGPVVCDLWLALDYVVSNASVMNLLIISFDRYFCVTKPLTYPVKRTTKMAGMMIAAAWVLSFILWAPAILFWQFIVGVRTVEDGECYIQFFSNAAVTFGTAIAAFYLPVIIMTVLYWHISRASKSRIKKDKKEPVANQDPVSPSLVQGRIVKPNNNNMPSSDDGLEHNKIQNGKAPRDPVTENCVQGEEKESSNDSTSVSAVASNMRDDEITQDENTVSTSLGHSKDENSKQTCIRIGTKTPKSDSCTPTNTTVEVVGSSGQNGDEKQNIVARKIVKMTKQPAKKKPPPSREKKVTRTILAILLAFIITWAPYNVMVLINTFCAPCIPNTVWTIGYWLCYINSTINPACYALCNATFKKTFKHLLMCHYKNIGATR

[7] = target: Muscarinic acetylcholine receptor M3 (Cavia porcellus) (UniProt Q8VH26); assay: Intrinsic adtivitiy was measured by the ratio between the maximum response and the maximum response of muscarine in guinea pig bladder at Muscarinic acetylcholine receptor M3; assay type: functional
Procedure, shortened: (§3)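 Isolated guinea pig tissues in PSS. Responses are expressed as a percentage of the maximal response in the control curve. Potency is given as pD₂ (−log ED₅₀, the agonist concentration producing 50% of maximal contraction). […] Parallel tissues received only (±)-muscarine to check sensitivity. 6–10 observations, mean ± SEM.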

[8] = target: Muscarinic acetylcholine receptor M3 (Cavia porcellus) (UniProt Q8VH26); assay: Muscarinic potency was evaluated on guinea pig ileum at Muscarinic acetylcholine receptor M3 (expressed as -logED50); assay type: functional, tissue-based; procedure, shortened: as §3
[9] = tested on: Muscarinic acetylcholine receptor M2 (Cavia porcellus); assay: Muscarinic potency was evaluated on guinea pig heart (rate) at Muscarinic acetylcholine receptor M2
[10] = species: Cavia porcellus; assay: Dissociation constant was evaluated on guinea pig bladder at M3 muscarinic receptor; procedure, shortened: as §2
[11] = target: Muscarinic acetylcholine receptor M3 (Cavia porcellus) (UniProt Q8VH26); assay: Muscarinic potency was evaluated on guinea pig bladder at Muscarinic acetylcholine receptor M3 (expressed as -logED50); assay type: functional; procedure, shortened: as §3
[12] = target: T3, Muscarinic acetylcholine receptor M2 (Rattus norvegicus) (UniProt P10980); assay: Muscarinic potency was evaluated at cardiac Muscarinic acetylcholine receptor M2 mediating Bradycardia in the pithed rat (Decrease in heart rate); assay type: functional; procedure, shortened: as §1
T3 sequence (whole entry): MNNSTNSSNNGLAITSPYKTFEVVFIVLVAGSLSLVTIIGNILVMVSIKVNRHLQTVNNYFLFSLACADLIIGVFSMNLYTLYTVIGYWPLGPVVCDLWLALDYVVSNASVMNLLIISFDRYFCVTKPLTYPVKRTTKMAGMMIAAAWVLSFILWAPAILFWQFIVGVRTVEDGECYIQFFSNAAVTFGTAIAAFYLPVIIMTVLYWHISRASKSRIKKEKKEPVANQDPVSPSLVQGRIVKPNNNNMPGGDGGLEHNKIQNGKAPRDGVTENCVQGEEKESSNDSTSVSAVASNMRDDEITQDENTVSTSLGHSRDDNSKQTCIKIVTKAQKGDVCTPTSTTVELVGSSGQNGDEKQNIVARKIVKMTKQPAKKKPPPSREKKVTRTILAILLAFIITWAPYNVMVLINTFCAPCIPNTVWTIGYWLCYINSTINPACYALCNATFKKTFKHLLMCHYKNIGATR

[13] = target: Muscarinic acetylcholine receptor M3 (Cavia porcellus) (UniProt Q8VH26); assay: Intrinsic adtivitiy was measured by the ratio between the maximum response and the maximum response of muscarine in guinea pig ileum at Muscarinic acetylcholine receptor M3; assay type: functional, tissue-based; procedure, shortened: as §3
[14] = species: Cavia porcellus; assay: Dissociation constant was evaluated on guinea pig heart (rate) at M2 muscarinic receptor; procedure, shortened: as §2
[15] = tested on: Muscarinic acetylcholine receptor M2 (Cavia porcellus); assay: Intrinsic activity was measured as the ratio between the maximum response and the maximum response of muscarine in guinea pig heart at Muscarinic acetylcholine receptor M2
[16] = target: T2, Muscarinic acetylcholine receptor M2 (Homo sapiens); assay: Relative efficacy was evaluated on guinea pig heart (force) at Muscarinic acetylcholine receptor M2; assay type: functional; conditions: Cavia porcellus; target entry is the homologue from another species; procedure, shortened: as §2
[17] = species: Cavia porcellus; assay: Dissociation constant was evaluated on guinea pig heart (force) at M2 muscarinic receptor; procedure, shortened: as §2

| Compound | ED50 [1] [mg/kg] | -Log Kd [2] | Relative efficacy [3] | pD2 [4] | Relative efficacy [5] | Relative efficacy [6] | Intrinsic activity [7] | pD2 [8] | -Log ED50 [9] | -Log Kd [10] | pD2 [11] | ED50 [12] [mg/kg] | Intrinsic activity [13] | -Log Kd [14] | Intrinsic activity [15] | Relative efficacy [16] | -Log Kd [17] |
| --- | --- | --- | --- | --- | --- | --- | --- | --- | --- | --- | --- | --- | --- | --- | --- | --- | --- |
| C[C@@H]1O[C@H](C[N+](C)(C)C)CC1(F)F | 0.05 | 4.7 | 0.9 | 6.56 | 0.6 | 23 | 0.83 | 5.8 | 6.58 | 4.4 | 5.23 | 0.14 | 0.99 | 3.39 | 1 | 1.6 | 4.37 |
| C[C@@H]1O[C@H](C[N+](C)(C)C)C[C@H]1F | 0.0045 | 5.72 | 3 | 6.73 | 1.5 | 0.2 | 0.88 | 7.36 | 6.87 | 4.39 | 5.66 | 0.0235 | 0.95 | 5.77 | 0.98 | 1.2 | 4.67 |
| C[C@@H]1O[C@H](C[N+](C)(C)C)C[C@H]1O (racemic) [MUSCARINE] | – | 5.95 | – | – | – | – | – | 7.1 | – | 4.62 | 5.69 | – | 1 | – | – | – | – |
| C[C@H]1O[C@@H](C[N+](C)(C)C)CC1(F)F | 0.1 | 4.47 | 0.8 | 5.76 | 0.2 | 10 | 0.95 | 5.53 | 6.31 | 3.71 | 3.82 | 0.274 | 0.98 | 3.48 | 0.97 | 1.3 | 3.64 |
| C[C@H]1O[C@H](C[N+](C)(C)C)CC1(F)F | – | – | – | 5.77 | – | – | 0.67 | 4.85 | – | – | 3.95 | – | 0.99 | – | 0.98 | – | – |
| C[C@@H]1O[C@@H](C[N+](C)(C)C)CC1(F)F | – | – | – | 6.28 | – | – | 1 | 5.33 | – | – | 4.16 | – | 0.97 | – | 1 | – | – |
